This is an account of results in ChEMBL document CHEMBL1139646, “Sialyl Lewis(x) analogs based on a quinic acid scaffold as the fucose mimic” (Bioorg Med Chem Lett, 2005).

The source made the active and inactive calls. No cut-off for these calls is given here. Where only a bound is given, the exact number is not on record here.

Common to all, as to type: cell-based
Assay [1] addresses T1, E-selectin (Homo sapiens) (UniProt P16581).
T1 sequence (whole entry): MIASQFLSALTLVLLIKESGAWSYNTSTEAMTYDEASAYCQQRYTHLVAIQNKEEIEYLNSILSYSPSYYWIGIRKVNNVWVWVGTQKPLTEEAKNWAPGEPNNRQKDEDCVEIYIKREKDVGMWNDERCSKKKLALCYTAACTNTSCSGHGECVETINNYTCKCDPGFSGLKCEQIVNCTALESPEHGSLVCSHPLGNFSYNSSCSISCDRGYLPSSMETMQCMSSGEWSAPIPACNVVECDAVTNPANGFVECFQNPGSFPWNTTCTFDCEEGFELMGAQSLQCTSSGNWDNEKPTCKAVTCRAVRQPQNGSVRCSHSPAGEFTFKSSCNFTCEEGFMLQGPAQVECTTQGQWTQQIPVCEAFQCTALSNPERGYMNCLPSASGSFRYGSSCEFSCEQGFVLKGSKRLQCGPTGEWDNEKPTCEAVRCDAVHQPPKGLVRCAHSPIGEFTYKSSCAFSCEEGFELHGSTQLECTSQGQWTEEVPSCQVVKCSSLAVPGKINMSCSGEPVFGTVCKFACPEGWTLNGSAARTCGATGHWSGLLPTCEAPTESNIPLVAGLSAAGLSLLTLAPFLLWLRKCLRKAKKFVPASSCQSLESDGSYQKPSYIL
The assay can be described thus: Inhibition of HL-60 cell adhesion to recombinant human Selectin E at 50 mM. In a few lines:
(§1)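 Recombinant human E- or P-selectin was coated in DPBS at 3 µg/mL (150 ng per well) for 3 h and blocked 1 h with DPBS/1% BSA. Inhibitor, diluted from 10 mM DPBS stock into Hanks'/20 mM Hepes pH 7.2–7.4/0.2% glucose/1% BSA, was added with 10^5 HL-60 cells for 15 min at room temperature, then washed with CaCl2-containing buffer. Bound cells were lysed and myeloperoxidase was read with o-phenylenediamine/H2O2 for 1 h at A492. Percent inhibition is relative to the no-inhibitor control.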

Assay [2] has as its target T2, P-selectin (Homo sapiens) (UniProt P16109).
T2 sequence (whole entry): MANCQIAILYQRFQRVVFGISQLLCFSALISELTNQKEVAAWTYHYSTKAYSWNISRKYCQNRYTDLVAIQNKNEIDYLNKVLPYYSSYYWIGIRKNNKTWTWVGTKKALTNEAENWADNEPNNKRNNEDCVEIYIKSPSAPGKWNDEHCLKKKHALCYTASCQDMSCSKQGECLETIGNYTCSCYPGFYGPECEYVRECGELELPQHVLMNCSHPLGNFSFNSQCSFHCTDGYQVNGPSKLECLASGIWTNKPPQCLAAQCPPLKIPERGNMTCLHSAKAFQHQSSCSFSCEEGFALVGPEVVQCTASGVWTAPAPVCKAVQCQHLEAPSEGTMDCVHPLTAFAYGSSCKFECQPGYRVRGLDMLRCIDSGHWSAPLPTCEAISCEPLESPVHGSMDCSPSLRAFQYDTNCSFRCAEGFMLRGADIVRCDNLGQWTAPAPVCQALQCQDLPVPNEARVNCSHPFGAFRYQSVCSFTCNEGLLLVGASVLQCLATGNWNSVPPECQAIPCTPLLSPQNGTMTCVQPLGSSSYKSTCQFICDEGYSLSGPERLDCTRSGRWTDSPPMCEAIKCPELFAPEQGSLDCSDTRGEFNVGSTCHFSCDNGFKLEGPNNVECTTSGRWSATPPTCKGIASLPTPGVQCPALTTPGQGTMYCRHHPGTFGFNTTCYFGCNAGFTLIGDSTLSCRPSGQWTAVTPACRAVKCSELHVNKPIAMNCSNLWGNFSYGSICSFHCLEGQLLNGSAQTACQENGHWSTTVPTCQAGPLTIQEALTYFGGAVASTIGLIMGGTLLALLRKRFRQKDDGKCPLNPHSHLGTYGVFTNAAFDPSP
The assay is described as follows: Inhibition of HL-60 cell adhesion to recombinant human Selectin P at 50 mM.

A further assay concerns the target T3, E-selectin (Homo sapiens, UniProt P16581).
T3 sequence (P16581 whole entry): T1 sequence (whole entry)
The assay is described as follows: Inhibition of HL-60 cell adhesion to recombinant human Selectin E. In a few lines: as §1

Assay [3] deals with T4, P-selectin (Homo sapiens, UniProt P16109).
T4 sequence (P16109 whole entry): T2 sequence (whole entry)
The assay is described as follows: Inhibition of HL-60 cell adhesion to recombinant human Selectin P. In a few lines: as §1

Assay [4] has as its target T4, P-selectin. The assay is described as follows: Inhibition of HL-60 cell adhesion to recombinant human Selectin P; Not active up to 100 mM. Summed up:
as §1

In assay [5] the target is T2, P-selectin (Homo sapiens). The assay is described as follows: Inhibition of HL-60 cell adhesion to recombinant human Selectin P at 50 mM; Not active up to 100 mM. Summed up: as §1
Assay [6] addresses T1, E-selectin (Homo sapiens). The assay can be described thus: Inhibition of HL-60 cell adhesion to recombinant human Selectin E at 50 mM; Not active up to 100 mM. In a few lines:
as §1

Usually inhibition stands for the change of the read-out against control, counted positive when it falls. As usually defined, the IC50 is the midpoint of a concentration-inhibition curve. `O=C(O)[C@H](CO)NC(=O)[C@]1(O)C[C@@H](O)[C@@H](O)[C@H](O)C1`: the figures for the inhibition in assay [1] and in assay [2] were 46% and 88%, respectively. Besides, the concentration for half-maximal inhibition (IC50) was > 50 mM on E-selectin (read-out: IC50) and 19.5 mM at P-selectin [3].

As to `CCC(C)[C@H](NC(=O)[C@]1(O)C[C@@H](O)[C@@H](O)[C@H](O)C1)C(=O)O` (some centres not stated), the inhibition is 44% in assay [1] and 92% in assay [2]. Moreover, the IC50 on E-selectin (read-out: IC50) is > 50 mM; at P-selectin [3], 19 mM.

`O=C(O)CCCNC(=O)[C@]1(O)C[C@@H](O)[C@@H](O)[C@H](O)C1`: the inhibition stood at 40% in assay [1] and 83% in assay [2]. Also, the IC50 is > 50 mM on E-selectin (read-out: IC50) and 40 mM at P-selectin [3].

For the compound `O=C(O)[C@]1(O)C[C@@H](O)[C@@H](O)[C@H](O)C1` [QUINIC ACID], the IC50 result at P-selectin [4] and at E-selectin (hl-60) was “Not Active” in each case. Further, the inhibition result in assay [5] and in assay [6] was “inactive” throughout.

On to `C[C@H](NC(=O)[C@]1(O)C[C@@H](O)[C@@H](O)[C@H](O)C1)C(=O)O`, for which the inhibition worked out at 30% in assay [1] and 8% in assay [2]. In addition, the IC50 on E-selectin (read-out: IC50) and on P-selectin [3] was > 50 mM throughout.

As for `O=C(O)CNC(=O)[C@]1(O)C[C@@H](O)[C@@H](O)[C@H](O)C1`, the inhibition in assay [1] and in assay [2] was 38% in each case. For the same compound, the IC50 at E-selectin (read-out: IC50) and on P-selectin [3] was > 50 mM throughout.

Turning to `O=C(O)CCCCCNC(=O)[C@]1(O)C[C@@H](O)[C@@H](O)[C@H](O)C1`, the inhibition in assay [1] amounted to 31%; in assay [2], 14%. Further, the IC50 on E-selectin (read-out: IC50) and on P-selectin [3] was > 50 mM in each case.

As for `O=C(O)CC[C@H](NC(=O)[C@]1(O)C[C@@H](O)[C@@H](O)[C@H](O)C1)C(=O)O`, the inhibition was 43% in assay [1] and 86% in assay [2]. In addition, the IC50 was > 50 mM on E-selectin (read-out: IC50) and 21 mM at P-selectin [3].
